# Source: ChEMBL document CHEMBL4513216, “Probing the Open Global Health Chemical Diversity Library for Multistage-Active Starting Points for Next-Generation Antimalarials” (ACS Infect Dis, 2020)
# Assay: Toxicity liver stage against HepG2, at 10uM
# Format: cell-based
# Design: test concentration 10 uM, cell line HepG2-A16-CD81EGFP
# Conditions: human, HepG2-A16-CD81EGFP cells; read-out: INHIBITION
# Method in brief: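 Uninfected HepG2-A16-CD81EGFP cells, 3 × 10^3 per well, 1536-well, plated on prespotted compound at 10 μM final, parasite-free screening media added to match infected plates; puromycin 10 μM positive, DMSO 0.5% negative; run in parallel with 48 h PbLuc assay at 37 °C, 5% CO2; viability by CellTiter-Glo luminescence, normalized to controls.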
row,Compound,cytotoxicity at 10 µM [%]
1,CCC1CN(CC(=O)NCCN(CC)CC)c2ccccc2S1 (stereo unspecified),-1.23
2,COCC1c2nnn(CC3CC3)c2CCN1C(=O)c1ccncn1 (stereo unspecified),-132
3,CC1=N[C@@]2(CC[C@@H]3CN(Cc4ccccc4F)C[C@@H]32)C(=O)N1C,3.76
4,Cc1ccc(C(=O)N2CCC3(CC2)CC(c2ccccc2)C(=O)N3)o1 (stereo unspecified),11.1
5,c1ccc(N2CCOCC3(CCCN(c4nccs4)C3)C2)nc1 (stereo unspecified),-104
6,Cc1cnc(C(=O)N2CC[C@H]3C[C@@H](c4nc(C)cs4)O[C@@H]3C2)cn1,9.32
7,O=c1[nH]nc2nc(N3CCCC3)ccn12,-6.07
8,CCNS(=O)(=O)c1cnccc1N1CCN(CCO)CC1,3.6
9,O=c1c2cnc(N3CCCCC3)nc2ccn1-c1ccccc1,-10.1
10,O=C(NCc1cccnc1)C1=NOC2(CCN(S(=O)(=O)C3CC3)C2)C1 (stereo unspecified),-7.36
11,CN(C)S(=O)(=O)N1CC[C@@H]2CN(Cc3cnn(C)c3)C[C@@H]2C1,13.5
12,Cc1ccc(Cn2cc(Br)c(NS(C)(=O)=O)n2)cc1,0.22
13,CCCn1c(SCC(N)=O)nnc1-c1csc2c1CCCC2,-1.42
14,Cc1nn(C)c2c(N(C)Cc3ccco3)nc(C3CC3)nc12,1.58
15,CCn1ccc(NS(=O)(=O)c2cccc(COC)c2)n1,-5.41
16,N#Cc1cn[nH]c1NCc1cc(I)cc(I)c1O,1.11
17,O=C(c1cc2cccc(F)c2[nH]1)N1C[C@@H](O)[C@H](N2CCCC2)C1,0.152
18,FC(F)(F)c1cc(C2CCCN(c3cnccn3)C2)n2ccnc2n1 (stereo unspecified),6.39
19,CCC(O)Cn1nc(-c2ccc(C(=O)O)cc2)cc1-c1cccc(F)c1 (stereo unspecified),8.17
20,Cc1ncc(CN2CCOC(c3ccc(-c4cc[nH]n4)cn3)C2)s1 (stereo unspecified),-16.5
21,CN1CCC(c2cncc(-c3cccc(Cl)c3)n2)CC1,-20.8
22,O=C(c1ccccn1)N1CCC(c2nc(O)cc(-c3ccncc3)n2)C1 (stereo unspecified),-4.7
23,Cc1ccccc1-c1cncc(C2CCN(Cc3ccccn3)CC2)n1,-22.2

row,Compound,cytotoxicity at 10 µM [%]
1,CC1CCN(S(=O)(=O)N2CCC(Oc3cnccn3)CC2)CC1,-2.76
2,CN(C)Cc1ccnc(C2CCCN2Cc2cc3ccccc3s2)n1 (stereo unspecified),20.2
3,O=C(Nc1cccnc1N1CCSCC1)c1cc2c(s1)CCCCC2,-3.25
4,CN(Cc1cccc(OC(F)(F)F)c1)C(=O)Cc1ccon1,-9.61
5,CCc1nnc2n1CCN(C(C(=O)N(CC)CC)c1ccccc1)C2 (stereo unspecified),-0.77
6,COCC(O)CN1CCC(NC(=O)c2ccccc2Cl)CC1 (stereo unspecified),-4.87
7,O=C(Nc1cccc(N2CCCC2)c1)N[C@H](CCO)c1ccccc1,-4.52
8,CN(Cc1cccs1)Cc1nnsc1Cl,-5.65
9,CCc1noc(CNc2cc3c(cc2Cl)OCCCO3)n1,-1.98
10,CS(=O)(=O)CCCNc1cccc(COC2CCCCC2)c1,9.5
11,CCCn1nc(C(=O)NCCc2nnc3n2CCC3)ccc1=O,3.38
12,COc1ccccc1CNC(=O)C(C)N1CC(n2cc(C)cn2)C1 (stereo unspecified),6.15
13,COC(=O)c1ccc(N(C(=O)c2cc(Cl)ccn2)C(C)C)c(C)c1,7.51
14,COc1cc(C#N)ccc1OCC(=O)NS(=O)(=O)c1cccnc1,5.41
15,Cc1ccc(NC(C(N)=O)c2ccc(F)cc2)cc1 (stereo unspecified),9.19
16,C[S+]([O-])c1nncn1CC(=O)c1ccc(Br)cc1 (stereo unspecified),0
17,CCOC(=O)NC(CNC(=O)c1cn(C)cn1)CC(C)C (stereo unspecified),-5.35
18,Cc1cccc(C)c1OCC(O)CNCc1c(C)nn(C)c1N(C)C (stereo unspecified),-1.47
19,CC1CCCN(C(=O)Nc2cccc(CN3CCOC3=O)c2)C1 (stereo unspecified),18.3
20,COCC(=O)NCCCn1nc2ccccn2c1=O,11.8
21,NC(=O)c1ccc(CN2CCC(N3CCCCC3)CC2)cc1,-7.55
22,[O-][S+](Cc1c(F)cccc1Cl)Cc1nnnn1C1CC1 (stereo unspecified),0.0902
23,CN(C)S(=O)(=O)c1cccc(NC(=O)Cc2ccon2)c1,9.48

row,Compound,cytotoxicity at 10 µM [%]
1,CCOc1cc(C(=O)N2CC=C(c3ccc(O)cc3)CC2)ccn1,-4.89
2,Cc1nc(C2CCCN(c3ncc(Br)cn3)C2)no1 (stereo unspecified),-0.598
3,C[C@@H]1CN(C(=O)Nc2cccc(OC(F)F)c2)CC(C(N)=O)O1 (stereo partly specified),5.52
4,Cc1cc(C(=O)Nc2nnn[nH]2)ccc1I,-2.08
5,O=S(=O)(CCNCCn1cccn1)c1ccccc1,11.5
6,Cc1nc(C2CN(Cc3ccccc3C)CCO2)no1 (stereo unspecified),-1.51
7,CCCN(CCN(C)C)C(=O)Cc1cn2ccsc2n1,0.27
8,Cc1noc(C)c1CN1CCN(C(=O)Cn2cncn2)CC1,-3.52
9,Cc1nc(NC(=O)CN2CCc3c(nc(C(C)C)n3C)C2)sc1C,-9.52
10,Cn1cc(CC2CCN(C(=O)NCc3cn4ccsc4n3)C2)cn1 (stereo unspecified),-5.57
11,COC[C@@]12CCC[C@@H]1CN(C(=O)COc1ccccc1OC)C2,-106
12,O=C(NCCn1cccc1)C1CCN(C2CCCCC2)CC1,-0.467
13,Cc1nc2c(c(=O)n1C)CCN(Cc1cc3cc[nH]c3cn1)CC2,-9.56
14,CCC[C@@H]1CN(Cc2ccccc2OC(F)(F)F)C[C@H]1NC(C)=O,5.5
15,CC(=O)c1cccc(CN2CCCC23CCN(c2ccccn2)CC3)c1,-15.4
16,CNC(=O)c1cc(NC(=O)NCC2CCS(=O)(=O)C2)ccc1OC (stereo unspecified),9.57
17,O=C(c1ccc(S(=O)(=O)NCc2ccncc2)cc1)N1CCNCC1,2.3
18,CC(=O)NCCNCc1cn(CCN2CCSCC2)nc1C,0.95
19,CC(=O)NCCC1CCCCN1C(=O)c1cccc(CCC(C)(C)O)c1 (stereo unspecified),4.13
20,Cc1nc(C(=O)N2CCC3(CC2)CC(=O)N(CC2CCCO2)C3)cs1 (stereo unspecified),2.34
21,O=C(c1nc(=O)[nH]c2ccccc12)N1CCCC2(CCNC2)C1 (stereo unspecified),-3.64
22,CCCC1COCCN1Cc1ccc(C(=O)O)cc1 (stereo unspecified),-139
23,Cc1noc(CN(C)C(=O)CCn2cnc3ccccc32)n1,10.1

row,Compound,cytotoxicity at 10 µM [%]
1,Cc1ccsc1CN(Cc1ccccn1)CC(O)CO (stereo unspecified),0.773
2,N#Cc1ccnc(NCc2cc3n(n2)CCCN(C(=O)C2CCC2)C3)c1,-135
3,CCOc1ccccc1CC(=O)N1CCCC(c2ncc[nH]2)C1 (stereo unspecified),-2.65
4,CC(CC(F)(F)F)NCc1ccccc1-n1ccnc1 (stereo unspecified),3.15
5,O=C1OCCN1CCNc1ncc2c(n1)CCN2c1ccccc1,-4.95
6,CCn1ncnc1C1CC(=O)NCc2nc(N3CCOCC3)sc21 (stereo unspecified),3.94
7,N#Cc1cccc(NC(=O)N2CCC3(CCC(=O)N(C4CC4)C3)CC2)c1,3.9
8,Cc1c[nH]c(CN2CCOC(c3ccc(Cl)c(Cl)c3)C2)c(C)c1=O (stereo unspecified),17.7
9,CC(=O)N[C@@H]1CN(Cc2ccccc2-n2cccn2)C[C@H]1C(C)C,8.67
10,Cc1ncc(C(=O)NCCOc2ccccc2F)c(C)n1,24.8
11,O=C(c1cccnc1SC/C=C/c1ccccc1)N1CCOCC(O)C1 (stereo unspecified),-2.42
12,O=C(NCCN1CCCCC1)c1ccn(-c2ccccc2)n1,7.53
13,Cc1cnn(C2CCCN(C(=O)c3ccc(N4CCCC4)nc3)C2)c1 (stereo unspecified),-4.77
14,CCc1ncncc1C(=O)N1CCCN(Cc2ccc(C#N)cc2)CC1,-2.91
15,CCC(C)(C)NC(=O)CN1C=Nc2ccccc2S1(=O)=O,-4.47
16,CC(C)c1nccn1C1CCCN(C(=O)CN(C)C2CC2)C1 (stereo unspecified),-4.3
17,CCc1nc2n(n1)CC(NCc1nc(Cc3ccccc3)no1)CC2 (stereo unspecified),1.06
18,O=C(c1ccc2c(c1)CCCC2)N1CCCC(n2cncn2)C1 (stereo unspecified),-8.51
19,Cc1nccn1C1CCCN(C(=O)c2cccc(S(C)(=O)=O)c2)C1 (stereo unspecified),-11.6
20,CC(C)CCN(C(=O)c1ccc(-n2ncc(C#N)c2N)cc1)C1CC1,-23.6
21,c1cnnc(N2CCCC2CNCc2cccs2)c1 (stereo unspecified),-9.61
22,CCn1ccnc1CN1CCCN(C(=O)Cc2csc(C)n2)CC1,-2.12
23,COc1ccccc1C(=O)N(C)C1CCN(c2ccccn2)CC1,-15.4

row,Compound,cytotoxicity at 10 µM [%]
1,CC(C)c1nnc(CNC2CCCN(Cc3noc(C4CC4)n3)C2)o1 (stereo unspecified),-5.62
2,CCN1CCN(C(=O)CCc2c(C)noc2Cl)CC1,-4.37
3,O=C(CC1CCCO1)NCc1ccccc1Cn1cncn1 (stereo unspecified),-2.55
4,CCN(CC)Cc1ccc(C(=O)N2CCCCC2Cn2cccn2)o1 (stereo unspecified),-7.89
5,Cc1nc(C)n(C2CCCN(C(=O)c3ccc4c(c3)COC4)C2)n1 (stereo unspecified),-9.12
6,CC(=O)N(Cc1noc(C2CC2)n1)C1CCN(Cc2nccn2C)C1 (stereo unspecified),-5.65
7,OC1CCCN(Cc2ccnc(-c3cccnc3)n2)C1 (stereo unspecified),14
8,CCOCC1CN(CCOc2ccc(Cl)cc2)Cc2c1cnn2C (stereo unspecified),-109
9,Cc1nc(CN2CCc3cc(C(=O)O)c(N(C)C)nc3CC2)cs1,3.42
10,CNC(=O)CN1CC[C@H]2CN(C(=O)c3ccccc3F)C[C@H]2C1,-1.34
11,O=C([C@H]1CC[C@@H]2[C@@H](CCN2Cc2nccs2)O1)N1CCCCO1,6.85
12,Cc1ccccc1CN1CC[C@H]2C[C@H](C(=O)N(C)C)O[C@H]2C1,4.36
13,O=C(C[C@@H]1COC[C@H]2CN(Cc3cccnc3)C[C@@H]12)N1CCOCC1,-3.35
14,O=C1[C@H]2CN(c3ncccn3)C[C@H]2CN1CCN1CCCC1,2.2
15,Cc1ccc2c(c1)C1(CC2)CCN(CC(=O)O)CC1,0.806
16,CN1CCc2onc(CNc3ncccn3)c2C1,1.58
17,COC1COC2(CCN(Cc3ccc(Cl)cc3)CC2)C1 (stereo unspecified),2.2
18,COCCN1CCC(c2nc3ccc(NC(C)C)cn3n2)CC1,-5.26
19,CS(=O)(=O)NC1CC2(CCN(CC3CC3)CC2)Oc2ccccc21 (stereo unspecified),-5.34
